From ChEMBL document CHEMBL1127442, “Triazolinone biphenylsulfonamide derivatives as orally active angiotensin II antagonists with potent AT1 receptor affinity and enhanced AT2 affinity” (J Med Chem, 1994) come the findings set out here.

By Inhibition is commonly meant the percentage by which the read-out fell short of the control. Low readings indicate a weak effect, high ones a strong effect. By IC50 is commonly meant the concentration at which inhibition is half-maximal. Read a high IC50 as weaker potency.

Where only a bound is given, the exact number is not on record here.

Test [1] has as its system Rattus norvegicus. The experiment in a line: Time from onset of action until significant (i.e., >=30%) inhibition of pressor response is no longer observed, at 1 (mg/kg) intravenous dose. The class given is functional.
Test [2] relates to Rattus norvegicus. The experiment in a line: Time from onset of action until significant (i.e., >=30%) inhibition of pressor response is no longer observed, at 1 (mg/kg) peroral dose. Format: functional. The method in brief:
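Conscious catheterized male Sprague-Dawley rats received compound iv or po as the water-soluble potassium salt, or in PEG 400 orally. AII (0.1 μg/kg iv) boluses were repeated at intervals while the compound was active.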

In test [3] the test system is Rattus norvegicus. The experiment in a line: Inhibition of AII pressor response by the compound in conscious, normotensive rats, at 1 (mg/kg) intravenous dose. The class given is functional. The method in brief:
(§1)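 Male Sprague-Dawley rats (300-400 g) were conscious and catheterized for iv dosing and arterial pressure. Compound was given iv or po as the potassium salt in water, with PEG 400 for some oral doses. […] Peak inhibition is the mean of ≥2 rats.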

Test [4] has as its system Rattus norvegicus. Kind of test: Inhibition of AII pressor response by the compound in conscious, normotensive rats, at 1 (mg/kg) peroral dose. The class given is functional. A digest of the protocol: as §1
In test [5] the target is T1, Type-2 angiotensin II receptor (Rattus norvegicus, UniProt P35351).
T1 sequence (P35351 whole entry): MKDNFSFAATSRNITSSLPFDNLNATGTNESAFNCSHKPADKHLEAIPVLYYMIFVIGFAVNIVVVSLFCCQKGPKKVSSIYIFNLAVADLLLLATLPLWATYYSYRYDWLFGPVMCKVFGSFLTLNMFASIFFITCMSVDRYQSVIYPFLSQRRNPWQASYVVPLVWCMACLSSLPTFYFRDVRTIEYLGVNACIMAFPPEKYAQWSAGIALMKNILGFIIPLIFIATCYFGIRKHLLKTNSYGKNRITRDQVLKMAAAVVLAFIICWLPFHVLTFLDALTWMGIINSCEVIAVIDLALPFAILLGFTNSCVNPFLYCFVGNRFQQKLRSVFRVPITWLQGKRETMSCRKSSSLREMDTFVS
Kind of test: In vitro inhibitory activity against angiotensin II rat midbrain AT2 receptor using radioligand [125I]-Sar Ile-AII. A digest of the protocol:
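Dithiothreitol ([…]) was added to the assay mixture to abolish residual AT1 binding. Tubes were run in duplicate, and IC50 came from nonlinear regression of displacement curves.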

The target of test [6] is T2, Type-1 angiotensin II receptor (Oryctolagus cuniculus, UniProt P34976).
T2 sequence (P34976 whole entry): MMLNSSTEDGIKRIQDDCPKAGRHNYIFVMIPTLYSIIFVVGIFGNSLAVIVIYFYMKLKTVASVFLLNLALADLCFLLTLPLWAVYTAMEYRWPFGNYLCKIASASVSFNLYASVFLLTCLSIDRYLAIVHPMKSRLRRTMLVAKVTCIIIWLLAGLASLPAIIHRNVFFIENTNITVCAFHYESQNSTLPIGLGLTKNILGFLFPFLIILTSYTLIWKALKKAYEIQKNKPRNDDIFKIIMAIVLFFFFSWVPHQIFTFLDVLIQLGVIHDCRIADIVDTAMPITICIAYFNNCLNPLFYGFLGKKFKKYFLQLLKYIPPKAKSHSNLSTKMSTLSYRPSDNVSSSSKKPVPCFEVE
The experiment in a line: In vitro inhibitory activity against angiotensin II rabbit aorta AT1 receptor using radioligand [125I]-Sar Ile-AII. Format: tissue-based.

Regarding `CCCCc1nn(-c2ccccc2C(F)(F)F)c(=O)n1Cc1ccc(-c2ccccc2S(=O)(=O)NC(=O)c2cccs2)cc1`, the Duration with Rattus norvegicus [1] was above 5.5 h; in the test on Rattus norvegicus [2], 4.3 h. Further, the Inhibition in the test on Rattus norvegicus [3] is recorded as 76%; with Rattus norvegicus [4], 61%. Moreover, the values for the IC50 in test [5] and in test [6] were 540 nM and 0.94 nM, respectively.

Turning to `CCCCc1nn(-c2ccccc2C(F)(F)F)c(=O)n1Cc1ccc(-c2ccccc2S(=O)(=O)NC(=O)C2CCC2)cc1`, the figures for the half-inhibitory concentration (IC50) in test [5] and in test [6] were 100 nM and 0.84 nM, respectively.

For the compound `CC1CC1Cc1nn(-c2ccccc2C(F)(F)F)c(=O)n1Cc1ccc(-c2ccccc2S(=O)(=O)NC(=O)c2ccccc2)cc1` (stereo not drawn), the values for the half-maximal inhibitory concentration (IC50) in test [5] and in test [6] were 500 nM and 5.8 nM, respectively.

Regarding `CCCCc1nn(-c2ccccc2C(F)(F)F)c(=O)n1Cc1ccc(-c2ccccc2S(=O)(=O)NC(=O)c2cccc(Cl)c2Cl)cc1`, the IC50 in test [5] worked out at 780 nM; in test [6], 0.72 nM.

Consider `CCCCc1nn(-c2ccccc2C(F)(F)F)c(=O)n1Cc1ccc(-c2ccccc2S(=O)(=O)NC(=O)COCC)cc1`, for which the concentration for half-maximal inhibition (IC50) in test [5] amounted to 380 nM; in test [6], 0.75 nM.

As to `CCCCc1nn(-c2ccccc2C(F)(F)F)c(=O)n1Cc1ccc(-c2ccccc2S(=O)(=O)NC(=O)c2ccc(OC)cc2)cc1`, the results for the half-inhibitory concentration (IC50) in test [5] and in test [6] were 500 nM and 0.74 nM, respectively.

On to `CCCCc1nn(-c2ccccc2C(F)(F)F)c(=O)n1Cc1ccc(-c2ccccc2-c2nnn[nH]2)cc1`, for which the concentration for half-maximal inhibition (IC50) was determined as 23000 nM in test [5] and 0.78 nM in test [6].

As to `CCCCc1nn(-c2ccccc2C(F)(F)F)c(=O)n1Cc1ccc(-c2ccccc2S(=O)(=O)NC(=O)c2ccc(Cl)cc2)cc1`, the concentration for half-maximal inhibition (IC50) in test [5] stood at 520 nM; in test [6], 1.2 nM.

Regarding `CCCCc1nn(-c2ccccc2C(F)(F)F)c(=O)n1Cc1ccc(-c2ccccc2S(=O)(=O)NC(=O)c2cccn2C)cc1`, the figures for the IC50 in test [5] and in test [6] were 500 nM and 1.6 nM, respectively.

In the case of `CCCCc1nn(-c2ccccc2C(F)(F)F)c(=O)n1Cc1ccc(-c2ccccc2S(=O)(=O)NC(=O)c2ccc(C(F)(F)F)cc2)cc1`, the IC50 in test [5] came to 1400 nM; in test [6] it was 3.8 nM.

Turning to `CCCCc1nn(-c2ccccc2C(F)(F)F)c(=O)n1Cc1ccc(-c2ccccc2S(=O)(=O)NC(=O)c2cc(OC)c(OC)c(OC)c2)cc1`, the half-inhibitory concentration (IC50) in test [5] was 6500 nM; in test [6], 21 nM.

Regarding `CCCCc1nn(-c2ccccc2C(F)(F)F)c(=O)n1Cc1ccc(-c2ccccc2S(=O)(=O)NC(=O)c2ccoc2C)cc1`, the IC50 came to 110 nM in test [5] and 3 nM in test [6].

Take `CCCCc1nn(-c2ccccc2C(F)(F)F)c(=O)n1Cc1ccc(-c2ccccc2S(=O)(=O)NC(=O)c2ccsc2)cc1`: the figures for the concentration for half-maximal inhibition (IC50) in test [5] and in test [6] were 300 nM and 5 nM, respectively.

In the case of `CCCCc1nn(-c2ccccc2C(F)(F)F)c(=O)n1Cc1ccc(-c2ccccc2S(=O)(=O)NC(=O)NC(C)(C)C)cc1`, the values for the 50% inhibitory concentration (IC50) in test [5] and in test [6] were 130 nM and 2.6 nM, respectively.

As for `CCCCc1nn(-c2ccccc2C(F)(F)F)c(=O)n1Cc1ccc(-c2ccccc2S(=O)(=O)NC(=O)C(F)(F)F)cc1`, the IC50 stood at 400 nM in test [5] and 0.8 nM in test [6].

For `CCCCc1nn(-c2ccccc2C(F)(F)F)c(=O)n1Cc1ccc(-c2ccccc2S(=O)(=O)NS(=O)(=O)c2ccccc2)cc1`, the half-maximal inhibitory concentration (IC50) worked out at 2400 nM in test [5] and 0.2 nM in test [6].

As to `CCCCc1nn(-c2ccccc2C(F)(F)F)c(=O)n1Cc1ccc(-c2ccccc2S(=O)(=O)NC(=O)c2ccccc2Cc2ccccc2)cc1`, the 50% inhibitory concentration (IC50) amounted to 190 nM in test [5] and 0.82 nM in test [6].

Consider `CCCCc1nn(-c2ccccc2C(F)(F)F)c(=O)n1Cc1ccc(-c2ccccc2S(=O)(=O)NC(=O)c2oc(C)cc2C)cc1`, for which the IC50 came to 55 nM in test [5] and 0.22 nM in test [6].

As for `CCCCc1nn(-c2ccccc2C(F)(F)F)c(=O)n1Cc1ccc(-c2ccccc2S(=O)(=O)NC(=O)c2ccc(F)cc2)cc1`, the 50% inhibitory concentration (IC50) in test [5] came to 500 nM; in test [6] it was 0.68 nM.

For `CCCCc1nn(-c2ccccc2C(F)(F)F)c(=O)n1Cc1ccc(-c2ccccc2S(=O)(=O)NC(=O)OCC)cc1`, the values for the IC50 in test [5] and in test [6] were 75 nM and 2.2 nM, respectively.

For `CCCCc1nn(-c2ccccc2C(F)(F)F)c(=O)n1Cc1ccc(-c2ccccc2S(=O)(=O)NC(=O)c2cccc(C(F)(F)F)c2)cc1`, the IC50 in test [5] worked out at 580 nM; in test [6] it was 3.3 nM.

Take `CCCCc1nn(-c2ccccc2C(F)(F)F)c(=O)n1Cc1ccc(-c2ccccc2S(=O)(=O)NC(=O)C2CCCC2)cc1`: the IC50 stood at 82 nM in test [5] and 0.32 nM in test [6].

For `CCCCc1nn(-c2ccccc2C(F)(F)F)c(=O)n1Cc1ccc(-c2ccccc2S(=O)(=O)NC(=O)c2sccc2C)cc1`, the IC50 in test [5] came out at 80 nM; in test [6], 0.81 nM.

As for `CCCCc1nn(-c2ccccc2C(F)(F)F)c(=O)n1Cc1ccc(-c2ccccc2S(=O)(=O)NC(=O)c2cc3ccccc3s2)cc1`, the half-maximal inhibitory concentration (IC50) in test [5] is 430 nM; in test [6] it was 0.31 nM.

As to `CCCCc1nn(-c2ccccc2Cl)c(=O)n1Cc1ccc(-c2ccccc2S(=O)(=O)NC(=O)c2ccccc2)cc1`, the half-inhibitory concentration (IC50) in test [5] was found to be 590 nM; in test [6] it was 1.4 nM.

Consider `CCCCc1nn(-c2ccccc2C(F)(F)F)c(=O)n1Cc1ccc(-c2ccccc2S(=O)(=O)NC(=O)C(c2ccccc2)c2ccccc2)cc1`, for which the results for the IC50 in test [5] and in test [6] were 320 nM and 2.8 nM, respectively.

For `CCCCc1nn(-c2ccccc2C(F)(F)F)c(=O)n1Cc1ccc(-c2ccccc2S(=O)(=O)NC(=O)CCCC(=O)O)cc1`, the half-inhibitory concentration (IC50) was 1500 nM in test [5] and 5.5 nM in test [6].

Regarding `CCCCc1nn(-c2ccccc2C(F)(F)F)c(=O)n1Cc1ccc(-c2ccccc2S(=O)(=O)NC(=O)c2cccnc2Cl)cc1`, the 50% inhibitory concentration (IC50) was determined as 520 nM in test [5] and 1 nM in test [6].

Regarding `CCCCc1nn(-c2ccccc2C(F)(F)F)c(=O)n1Cc1ccc(-c2ccccc2S(=O)(=O)NC(=O)c2ccccc2Cl)cc1`, the Duration is above 24 h with Rattus norvegicus [1] and above 6 h in the test on Rattus norvegicus [2]. The IC50 in test [5] is 36 nM; in test [6] it was 0.11 nM.

`CCCCc1nn(-c2ccccc2C(F)(F)F)c(=O)n1Cc1ccc(-c2ccccc2S(=O)(=O)NC(=O)c2cc(Br)sc2Br)cc1`: the IC50 in test [5] was found to be 84 nM; in test [6], 0.67 nM.

Take `CCCCCCCC(=O)NS(=O)(=O)c1ccccc1-c1ccc(Cn2c(CCCC)nn(-c3ccccc3C(F)(F)F)c2=O)cc1`: the values for the IC50 in test [5] and in test [6] were 450 nM and 2.9 nM, respectively.

For `CCCCc1nn(-c2ccccc2C(F)(F)F)c(=O)n1Cc1ccc(-c2ccccc2S(=O)(=O)NC(=O)C2C(C)(C)C2(C)C)cc1`, the IC50 in test [5] came out at 130 nM; in test [6] it was 3.3 nM.

Take `CCCCc1nn(-c2ccccc2C(F)(F)F)c(=O)n1Cc1ccc(-c2ccccc2S(=O)(=O)NC(=O)c2ccccc2F)cc1`: the concentration for half-maximal inhibition (IC50) was determined as 53 nM in test [5] and 0.13 nM in test [6].

For `CCCCc1nn(-c2ccccc2C(F)(F)F)c(=O)n1Cc1ccc(-c2ccccc2S(=O)(=O)NC(=O)c2ccccc2Br)cc1`, the concentration for half-maximal inhibition (IC50) in test [5] was determined as 45 nM; in test [6] it was 0.4 nM.

For the compound `CCCCc1nn(-c2ccccc2C(F)(F)F)c(=O)n1Cc1ccc(-c2ccccc2S(=O)(=O)NC(=O)c2ccccc2-c2ccccc2)cc1`, the concentration for half-maximal inhibition (IC50) was found to be 330 nM in test [5] and 0.6 nM in test [6].

As for `O=C(NS(=O)(=O)c1ccccc1-c1ccc(Cn2c(CCCC(F)(F)F)nn(-c3ccccc3C(F)(F)F)c2=O)cc1)c1ccccc1`, the IC50 in test [5] is above 300 nM; in test [6], 5.5 nM.

Regarding `CCCCc1nn(-c2ccccc2C(F)(F)F)c(=O)n1Cc1ccc(-c2ccccc2S(=O)(=O)NC(=O)c2occ(Cl)c2Cl)cc1`, the figures for the IC50 in test [5] and in test [6] were 25 nM and 0.19 nM, respectively.

Consider `CCCCc1nn(-c2ccccc2C(F)(F)F)c(=O)n1Cc1ccc(-c2ccccc2S(=O)(=O)NC(=O)C2(C)CC2(Cl)Cl)cc1` (stereo not drawn), for which the values for the half-inhibitory concentration (IC50) in test [5] and in test [6] were 120 nM and 0.37 nM, respectively.

On to `CCCCc1nn(-c2ccccc2C(F)(F)F)c(=O)n1Cc1ccc(-c2ccccc2S(=O)(=O)NC(=O)c2cc(C)oc2C(F)(F)F)cc1`, for which the IC50 is 60 nM in test [5] and 0.17 nM in test [6].

Turning to `CCCCc1nn(-c2ccccc2C(F)(F)F)c(=O)n1Cc1ccc(-c2ccccc2S(=O)(=O)NC#N)cc1`, the IC50 in test [5] is above 1000 nM; in test [6], 4.7 nM.

Take `CCCCc1nn(-c2ccccc2C(F)(F)F)c(=O)n1Cc1ccc(-c2ccccc2S(=O)(=O)NC(=O)C2(C)CC2)cc1`: the results for the 50% inhibitory concentration (IC50) in test [5] and in test [6] were 76 nM and 0.8 nM, respectively.
